Test results published in ChEMBL document CHEMBL4052597, “Symmetrically Substituted Xanthone Amphiphiles Combat Gram-Positive Bacterial Resistance with Enhanced Membrane Selectivity” (J Med Chem, 2017).
In brackets after ≈: the same amount, converted by molar mass. Activity calls are given as the source filed them. The calls are words filed in the database; no cut-off is given here.

Assays:
Staphylococcus aureus [1] = experiment: Antibacterial activity against methicillin-resistant Staphylococcus aureus DB6506 after 24 hrs by two fold dilution assay; assay type: functional; conditions: DB6506, 24 h
Summary of the method: (§1)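 CLSI broth macrodilution in cation-adjusted Mueller-Hinton broth. Compounds were dissolved in DMF and diluted in PBS to a 1000 µg/mL stock, then serially 2-fold diluted in CA-MHB. The inoculum came from colonies on 18-20 h TSA plates (direct colony suspension), adjusted to ~5×10^5 CFU/mL. Incubation was 24 h at 35 °C. MIC is the lowest concentration with no visible growth versus control. Biological replicates.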

Staphylococcus aureus [2] = experiment: Antibacterial activity against methicillin-resistant Staphylococcus aureus ATCC 43300 after 24 hrs by two fold dilution assay; assay type: functional; conditions: ATCC 43300, 24 h; summary of the method: as §1
Staphylococcus aureus [3] = experiment: Disruption of membrane in Staphylococcus aureus isolate DM4001R assessed as increase in ATP leakage at 4 times MIC after 1 hr by ATP bioluminescent assay relative to control; assay type: functional
Summary of the method: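 S. aureus DM4001 grown to exponential phase, washed three times in 20 mM PBS (pH 7), resuspended to OD600 0.2. Compound added, suspensions held 1 hour at 37 °C, then centrifuged. Supernatant mixed with luciferase/luciferin enzyme mix; extracellular ATP quantified by luminescence. Replicated.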

Staphylococcus aureus [4] = experiment: Antibacterial activity against methicillin-sensitive Staphylococcus aureus ATCC 6538 after 24 hrs by two fold dilution assay; assay type: functional; conditions: ATCC 6538, 24 h; summary of the method: as §1
Staphylococcus aureus [5] = experiment: Antibacterial activity against Staphylococcus aureus ATCC 29213 at 0.5 times MIC after 30 serial passages; assay type: functional
Summary of the method: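 Serial-passage resistance selection in S. aureus ATCC29213. MIC was determined by CA-MHB broth macrodilution (2-fold dilutions, ~5×10^5 CFU/mL, 35 °C). Cells grown at 0.5× MIC were recovered and used to prepare the inoculum for the next MIC assay, with MIC change read after each 24 h/35 °C round. This was repeated for 17 passages, or 30 passages for one compound. Replicated.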

Enterococcus faecium [6] = experiment: Antibacterial activity against vancomycin A-resistant Enterococcus faecium VRE 1008 after 24 hrs by two fold dilution assay; assay type: functional; conditions: VRE 1008, 24 h; summary of the method: as §1
Enterococcus faecalis = experiment: Antibacterial activity against Enterococcus faecalis ATCC 29212 after 24 hrs by two fold dilution assay; assay type: functional; conditions: ATCC 29212, 24 h
Summary of the method: (§2)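 Broth macro-dilution per CLSI in cation-adjusted Mueller-Hinton broth; compounds dissolved in DMF, diluted in PBS to 1000 µg/mL stock, then serial 2-fold dilutions in CA-MHB in tubes. Inoculum from 18-20 h TSA colonies (direct colony suspension), adjusted to about 5× 10^5 CFU/mL. MIC read after 24 h at 35 °C as lowest concentration with no visible growth; biological replicates.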

Staphylococcus aureus [7] = experiment: Antibacterial activity against methicillin-resistant Staphylococcus aureus ATCC 700699 after 24 hrs by two fold dilution assay; assay type: functional; conditions: Mu50, 24 h; summary of the method: as §1
Staphylococcus aureus [8] = experiment: Antibacterial activity against methicillin-sensitive Staphylococcus aureus DM4400R after 24 hrs by two fold dilution assay; assay type: functional; summary of the method: as §1
Staphylococcus aureus [9] = experiment: Antibacterial activity against methicillin-sensitive Staphylococcus aureus ATCC 29737 after 24 hrs by two fold dilution assay; assay type: functional; conditions: ATCC 29737, 24 h; summary of the method: as §1
Lipid bilayer [10] = experiment: Induction of membrane damage in DOPC/cholesterol large unilamellar vesicles assessed as calcein leakage at compound to lipid ratio of 1:16 after 1 hr by fluorescence assay relative to control
Summary of the method: (§3)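 100 nm calcein-loaded LUVs made by film hydration; lipid content set by total phosphorus assay. DOPC/cholesterol (3:1, w/w) mimics mammalian and DOPE/DOPG (3:1, w/w) bacterial membranes. Compound in DMF added at lipid-to-compound ratio 16 (6.25 µM compound), final DMF limited to 0.5%. Fluorescence monitored at ex 490/em 520 nm for 1 hour; replicated.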

Staphylococcus aureus [11] = experiment: Antibacterial activity against methicillin-sensitive Staphylococcus aureus DM4299 after 24 hrs by two fold dilution assay; assay type: functional; conditions: DM4299, 24 h; summary of the method: as §1
Staphylococcus aureus [12] = experiment: Bactericidal activity against methicillin-resistant Staphylococcus aureus DM21455 assessed as log reduction in bacterial load at 2 times MIC after 30 mins by time kill assay; assay type: functional
Summary of the method: (§4)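 MRSA DM21455 was taken from colonies on 18-22 h TSA plates and diluted to 10^5~10^6 CFU/mL in PBS. Cells were exposed to 0.5×, 1×, 2× and 4× MIC at 35 °C, with a PBS control. Samples were taken at 10 min, 30 min, 1, 2, 4 and 8 h, 10-fold diluted in PBS and plated on MHA. Colonies were counted after 24-48 h at 35 °C. Replicated.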

Enterococcus faecium [13] = experiment: Antibacterial activity against vancomycin A-resistant Enterococcus faecium VRE 1007 after 24 hrs by two fold dilution assay; assay type: functional; conditions: VRE 1007, 24 h; summary of the method: as §1
[14] = Solubility of the compound in water; assay type: physicochemical; conditions: buffer
Staphylococcus aureus [15] = experiment: Antibacterial activity against methicillin-resistant Staphylococcus aureus DM 9808R after 24 hrs by two fold dilution assay; assay type: functional; summary of the method: as §1
Lipid bilayer [16] = experiment: Induction of membrane damage in DOPE/DOPG large unilamellar vesicles assessed as calcein leakage at compound to lipid ratio of 1:16 after 1 hr by fluorescence assay relative to control; summary of the method: as §3
Staphylococcus aureus [17] = experiment: Disruption of cytoplasmic membrane in Staphylococcus aureus isolate DM4001R at 2 times MIC after 3000 secs by SYTOX green dye based fluorescence assay; assay type: functional
Summary of the method: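 Clinical S. aureus isolate DM4001R incubated with SYTOX Green plus compound; membrane permeabilization read as increased fluorescence intensity. Measurements replicated.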

Staphylococcus aureus [18] = experiment: Antibacterial activity against methicillin-resistant Staphylococcus aureus DB68004 after 24 hrs by two fold dilution assay; assay type: functional; conditions: DB68004, 24 h; summary of the method: as §1
Staphylococcus aureus [19] = experiment: Antibacterial activity against methicillin-sensitive Staphylococcus aureus DM4583R after 24 hrs by two fold dilution assay; assay type: functional; summary of the method: as §1
[20] = Cytotoxicity against human corneal fibroblasts assessed as reduction in cell viability up to 250 uM after 4 hrs by CytoTox-ONE reagent-based LDH assay relative to control; conditions: corneal fibroblast
Summary of the method: (§5)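 Human corneal fibroblasts exposed to compound; cytotoxicity taken from LDH leakage, with cells treated with 1% triton X-100 as positive control. Measurements replicated.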

Staphylococcus aureus [21] = experiment: Antibacterial activity against methicillin-resistant Staphylococcus aureus DB57964 after 24 hrs by two fold dilution assay; assay type: functional; conditions: DB57964, 24 h; summary of the method: as §1
Staphylococcus aureus [22] = experiment: Antibacterial activity against methicillin-sensitive Staphylococcus aureus ATCC 29213 after 24 hrs by two fold dilution assay; assay type: functional; conditions: ATCC 29213, 24 h; summary of the method: as §1
Staphylococcus aureus [23] = experiment: Antibacterial activity against Staphylococcus aureus DM 4001R after 24 hrs by two fold dilution assay; assay type: functional; summary of the method: as §1
Staphylococcus aureus [24] = experiment: Antibacterial activity against methicillin-resistant Staphylococcus aureus DM 21455 after 24 hrs by two fold dilution assay; assay type: functional; conditions: DM 21455, 24 h; summary of the method: as §1
Enterococcus hirae = experiment: Antibacterial activity against Enterococcus hirae ATCC 9790 after 24 hrs by two fold dilution assay; assay type: functional; conditions: ATCC 9790, 24 h; summary of the method: as §2
Staphylococcus aureus [25] = experiment: Bactericidal activity against methicillin-resistant Staphylococcus aureus DM21455 assessed as log reduction in bacterial load at 4 times MIC after 10 mins by time kill assay; assay type: functional; summary of the method: as §4
Staphylococcus aureus [26] = experiment: Antibacterial activity against methicillin-resistant Staphylococcus aureus ATCC BAA-38 after 24 hrs by two fold dilution assay; assay type: functional; conditions: ATCC BAA-38, 24 h; summary of the method: as §1
[27] = Cytotoxicity against human corneal fibroblasts assessed as reduction in cell viability at 100 uM after 4 hrs by CytoTox-ONE reagent-based LDH assay; conditions: corneal fibroblast; summary of the method: as §5
Bacillus cereus = experiment: Antibacterial activity against Bacillus cereus ATCC 11778 after 24 hrs by two fold dilution assay; assay type: functional; conditions: ATCC 11778, 24 h; summary of the method: as §2
Enterococcus faecium [28] = experiment: Antibacterial activity against vancomycin A-resistant Enterococcus faecium VRE 1006 after 24 hrs by two fold dilution assay; assay type: functional; conditions: VRE 1006, 24 h; summary of the method: as §1

With COC(=O)[C@H](CCCNC(=N)N)NC(=O)[C@H](CCCNC(=N)N)NC(=O)COc1cc(OCC=C(C)C)cc2oc3cc(OCC=C(C)C)cc(OCC(=O)N[C@@H](CCCNC(=N)N)C(=O)N[C@@H](CCCNC(=N)N)C(=O)OC)c3c(=O)c12 as the molecule, how does the MIC (Staphylococcus aureus [1]) read?
The MIC was 1.56 µg/mL (≈ 1.34 µM).

And the MIC (Staphylococcus aureus [2])?
The MIC was 1.56 µg/mL (≈ 1.34 µM).

What about the Activity (Staphylococcus aureus [3]) of the same molecule?
The Activity was 66.4%.

And the MIC (Staphylococcus aureus [4])?
Its MIC is 1.56 µg/mL (≈ 1.34 µM).

And the Activity (Staphylococcus aureus [5])?
The Activity was “Active”.

What about the MIC (Enterococcus faecium [6]) of the same molecule?
Its MIC is 3.13 µg/mL (≈ 2.69 µM).

What about the MIC (Enterococcus faecalis) of the same molecule?
The MIC was 6.25 µg/mL (≈ 5.36 µM).

And the MIC (Staphylococcus aureus [7])?
The MIC was 1.56 µg/mL (≈ 1.34 µM).

And the MIC (Staphylococcus aureus [8])?
The MIC was 3.13 µg/mL (≈ 2.69 µM).

And the MIC (Staphylococcus aureus [9])?
The MIC was 1.56 µg/mL (≈ 1.34 µM).

What about the Activity (Lipid bilayer [10]) of the same molecule?
The Activity was under 20%.

What about the MIC (Staphylococcus aureus [11]) of the same molecule?
Its MIC is 1.56 µg/mL (≈ 1.34 µM).

And the “log(activity)” value (Staphylococcus aureus [12])?
The value was 3.

What about the MIC (Enterococcus faecium [13]) of the same molecule?
The MIC was 1.56 µg/mL (≈ 1.34 µM).

And the solubility [14]?
Its solubility is “Soluble”.

And the MIC (Staphylococcus aureus [15])?
The MIC was 3.13 µg/mL (≈ 2.69 µM).

And the Activity (Lipid bilayer [16])?
Its Activity is 63.3%.

What about the Activity (Staphylococcus aureus [17]) of the same molecule?
The Activity was “Active”.

And the MIC (Staphylococcus aureus [18])?
Its MIC is 1.56 µg/mL (≈ 1.34 µM).

What about the MIC (Staphylococcus aureus [19]) of the same molecule?
The MIC was 3.13 µg/mL (≈ 2.69 µM).

And the Activity [20]?
Its Activity is 27.4%.

And the MIC (Staphylococcus aureus [21])?
Its MIC is 1.56 µg/mL (≈ 1.34 µM).

And the MIC (Staphylococcus aureus [22])?
Its MIC is 3.13 µg/mL (≈ 2.69 µM).

What about the MIC (Staphylococcus aureus [23]) of the same molecule?
The MIC was 1.56 µg/mL (≈ 1.34 µM).

And the MIC (Staphylococcus aureus [24])?
Its MIC is 3.13 µg/mL (≈ 2.69 µM).

What about the MIC (Enterococcus hirae) of the same molecule?
Its MIC is 6.25 µg/mL (≈ 5.36 µM).

What about the “log(activity)” value (Staphylococcus aureus [25]) of the same molecule?
Its value is 3.

What about the MIC (Staphylococcus aureus [26]) of the same molecule?
The MIC was 3.13 µg/mL (≈ 2.69 µM).

What about the Activity [27] of the same molecule?
The Activity was “Non-Toxic”.

What about the MIC (Bacillus cereus) of the same molecule?
The MIC was 3.13 µg/mL (≈ 2.69 µM).

What about the MIC (Enterococcus faecium [28]) of the same molecule?
Its MIC is 1.56 µg/mL (≈ 1.34 µM).
